As a reminder, the AUC(0-t) is exposure summed from dosing to a finite time, without extrapolation to infinity. Read a high AUC(0-t) as more exposure.

Data set [1] has as its target T1, CYP1A1 (Homo sapiens, UniProt P04798).
T1 sequence (P04798 whole entry): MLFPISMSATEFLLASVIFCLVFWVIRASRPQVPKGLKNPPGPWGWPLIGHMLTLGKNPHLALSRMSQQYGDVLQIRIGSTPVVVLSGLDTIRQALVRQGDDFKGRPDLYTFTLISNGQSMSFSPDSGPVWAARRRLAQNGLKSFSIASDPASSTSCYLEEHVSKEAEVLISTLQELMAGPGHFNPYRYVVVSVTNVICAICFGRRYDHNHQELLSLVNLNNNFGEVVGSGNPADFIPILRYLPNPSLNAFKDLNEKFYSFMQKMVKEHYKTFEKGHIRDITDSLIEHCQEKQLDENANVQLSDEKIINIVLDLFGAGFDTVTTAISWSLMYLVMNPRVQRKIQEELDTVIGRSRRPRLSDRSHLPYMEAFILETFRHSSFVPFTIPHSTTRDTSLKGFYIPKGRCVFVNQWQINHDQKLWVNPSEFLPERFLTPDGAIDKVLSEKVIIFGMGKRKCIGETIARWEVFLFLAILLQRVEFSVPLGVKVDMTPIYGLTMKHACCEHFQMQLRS
The experiment in a line: Substrate activity at recombinant human CYP1A1 expressed in baculovirus infected insect cells assessed as parent compound remaining at 1 uM incubated for 60 mins in presence of NADP+-regenerating system by LC-MS analysis. Conditions: read-out: Stability. In kind it is ADME. An outline of the steps:
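Baculovirus/insect-cell Supersomes, each expressing a single human CYP, at 25 pmol/mL. Compound at 1 μM (0.25% DMSO), 37 °C, 60 min. Reactions run with a NADP+-regenerating cofactor mix or, as negative control, without cofactors and glucose-6-phosphate dehydrogenase. Stopped with ACN containing internal standard. Duplicates; % remaining from absolute amounts.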

Data set [2] is described as follows: Stability in CD-1 mouse hepatocytes assessed as parent compound remaining at 5 uM after 3 hrs by LC-MS analysis. In kind it is ADME, cell-based, Hepatocyte. Conditions: read-out: Stability. The procedure, abridged: (§1)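 Cryopreserved hepatocytes in suspension (200 000 cells/well) in Williams medium E with 2 mM L-glutamine and 25 mM HEPES. Test item at a final 5 μM (0.5% DMSO). Sampled at 0, 15, 60, 90 and 180 min. Precipitated with ACN, then LC–MS. Controls: 7-ethoxycoumarin and hepatocyte-free medium; n = 2.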

A short description of data set [3]: Stability in Sprague-Dawley rat hepatocytes assessed as parent compound remaining at 5 uM after 3 hrs by LC-MS analysis. Conditions: read-out: Stability. The format is ADME, cell-based, Hepatocyte. The procedure, abridged:
as §1

A short description of data set [4]: Stability in Beagle dog hepatocytes assessed as parent compound remaining at 5 uM after 3 hrs by LC-MS analysis. The settings on record: read-out: Stability. In kind it is ADME, cell-based, Canis lupus familiaris, Hepatocyte. An outline of the steps: as §1
The nature of data set [5]: Stability in human hepatocytes assessed as parent compound remaining at 5 uM after 3 hrs by LC-MS analysis. The settings on record: read-out: Stability. The format is ADME, cell-based, Hepatocyte. An outline of the steps:
as §1

Data set [6] addresses T1, CYP1A1. The experiment in a line: Drug metabolism assessed as recombinant human CYP1A1-mediated compound hydrolysis by measuring parent compound remaining incubated for 60 mins by LC-HRMS analysis. The format is ADME. Conditions: read-out: Stability. The procedure, abridged: (§2)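 Human recombinant CYP1A1 or CYP1A2 Supersomes (25 pmol/mL) incubated with compound at 1 μM (0.25% DMSO) plus NADP+-regenerating cofactors at 37 °C for 60 min. Reaction stopped with ACN containing internal standard. Parent and metabolites expressed as percentage of total peak areas.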

Data set [7] addresses T2, CYP1A2 (Homo sapiens, UniProt P05177).
T2 sequence (P05177 whole entry): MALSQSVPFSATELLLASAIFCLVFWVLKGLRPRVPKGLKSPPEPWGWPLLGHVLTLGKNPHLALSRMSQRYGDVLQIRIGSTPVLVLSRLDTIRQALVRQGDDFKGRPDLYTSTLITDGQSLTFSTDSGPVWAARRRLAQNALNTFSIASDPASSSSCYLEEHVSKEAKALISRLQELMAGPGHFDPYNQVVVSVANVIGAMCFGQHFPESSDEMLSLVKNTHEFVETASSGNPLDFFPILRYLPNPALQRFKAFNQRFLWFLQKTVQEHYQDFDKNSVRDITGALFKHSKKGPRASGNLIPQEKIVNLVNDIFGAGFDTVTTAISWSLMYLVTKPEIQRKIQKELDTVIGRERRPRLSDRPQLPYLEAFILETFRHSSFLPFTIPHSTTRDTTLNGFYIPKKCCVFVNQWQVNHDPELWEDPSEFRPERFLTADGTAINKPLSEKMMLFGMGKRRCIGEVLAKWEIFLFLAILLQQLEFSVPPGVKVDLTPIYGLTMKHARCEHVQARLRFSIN
The experiment in a line: Drug metabolism assessed as recombinant human CYP1A2-mediated compound hydrolysis by measuring parent compound remaining incubated for 60 mins by LC-HRMS analysis. In kind it is ADME. Conditions: read-out: Stability. An outline of the steps: as §2

Data set [8] can be described thus: AUC (0 to 8 hrs) in Sprague-Dawley rat plasma at 5 mg/kg, po by UHPLC-MS analysis. The format is ADME, organism-based. Set-up: time < 8 hr, dose 5 mg/kg, route oral. The procedure, abridged: (§3)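 Male Sprague Dawley rats (8 weeks old at delivery), single oral dose of 5 mg/kg, formulation at pH 3. Three rats per time point (30 min, 2, 4, 8 h) under isoflurane; heart-puncture blood into lithium-heparin, then brain collected. Plasma and tissue stored at −80 °C. Samples precipitated with acetonitrile containing diazepam internal standard, then LC–MS.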

The nature of data set [9]: AUC (0 to 8 hrs) in Sprague-Dawley rat brain at 5 mg/kg, po by UHPLC-MS analysis. In kind it is ADME, organism-based. Set-up: time < 8 hr, dose 5 mg/kg, route oral. The settings on record: in vivo. The procedure, abridged: as §3

In the case of `C[C@@H]1COCCN1c1nc(-c2cnc(N)nc2)nc2c1C[C@@H]1COCCN21`, in [1], the remaining at 1 h, 1 µM was found to be 51%. Further, the remaining at 3 h, 5 µM in data set [2] was 81.2%; in data set [3] it was 93.6%; in [4] it was 93%; in data set [5], 93.2%. Further, the remaining at 1 h in data set [6] came out at 73.3%; in data set [7] it was 99.7%.

With `C[C@@H]1COCCN1c1nc(-c2cnc(N)cn2)nc2c1C[C@@H]1COCCN21`, the remaining at 1 h, 1 µM in [1] was determined as 77%. Further, the AUC(0-t) at 8 h in data set [8] worked out at 5730 ng·h/mL. Besides, the AUC in data set [9] turned out to be 104 ng·h/g.
